# ChEMBL document CHEMBL1949561, “Synthesis and triplex-forming ability of oligonucleotides bearing 1-substituted 1H-1,2,3-triazole nucleobases” (Bioorg Med Chem, 2011)
# Key:
# Type in all cases: nucleic-acid assay
# Nucleic Acid [1] = experiment: Binding affinity to5'-GCTAAAAAGACAGAGAGATCG-3'/5'- CGATCTCTCTGTCTTTTTAGC-3' double stranded DNA assessed as melting temperature at 1.5 uM in sodium phosphate buffer at pH 7 by UV spectrophotometric analysis
# Method in brief: (§1)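 UV melting of triplexes between each modified TFO and the 21-bp duplex target, in 7 mM sodium phosphate buffer (pH 7.0), 140 mM KCl and 10 mM MgCl₂. Each oligonucleotide at 1.5 µM final. Absorbance followed at 260 nm from 5 °C to 85 °C, scanned at 0.5 °C/min, to give Tm.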
# Nucleic Acid [2] = experiment: Binding affinity to 5'-GCTAAAAAGAGAGAGAGATCG-3'/5'- CGATCTCTCTCTCTTTTTAGC-3' double stranded DNA assessed as melting temperature at 1.5 uM in sodium phosphate buffer at pH 7 by UV spectrophotometric analysis; method in brief: as §1
# Nucleic Acid [3] = experiment: Binding affinity to 5'-GCTAAAAAGATAGAGAGATCG-3'/5'- CGATCTCTCTATCTTTTTAGC-3' double stranded DNA assessed as melting temperature at 1.5 uM in sodium phosphate buffer at pH 7 by UV spectrophotometric analysis; method in brief: as §1
# Nucleic Acid [4] = experiment: Binding affinity to 5'-GCTAAAAAGAAAGAGAGATCG-3'/5'- CGATCTCTCTTTCTTTTTAGC-3' double stranded DNA assessed as melting temperature at 1.5 uM in sodium phosphate buffer at pH 7 by UV spectrophotometric analysis; method in brief: as §1
SMILES,Tm (Nucleic Acid [1]) [°C],Tm (Nucleic Acid [2]) [°C],Tm (Nucleic Acid [3]) [°C],Tm (Nucleic Acid [4]) [°C]
Cc1cn([C@H]2C[C@H](OP(=O)(O)OC[C@H]3O[C@@H](n4cc(C)c(=O)[nH]c4=O)C[C@@H]3OP(=O)(O)OC[C@H]3O[C@@H](n4cc(C)c(N)nc4=O)C[C@@H]3OP(=O)(O)OC[C@H]3O[C@@H](n4cc(C)c(=O)[nH]c4=O)C[C@@H]3OP(=O)(O)OC[C@H]3O[C@@H](n4cc(C)c(N)nc4=O)C[C@@H]3OP(=O)(O)OC[C@H]3O[C@@H](n4cc(C)c(=O)[nH]c4=O)C[C@@H]3OP(=O)(O)OC[C@H]3O[C@@H](c4cn(-c5cccc(O)c5)nn4)C[C@@H]3OP(=O)(O)OC[C@H]3O[C@@H](n4cc(C)c(=O)[nH]c4=O)C[C@@H]3OP(=O)(O)OC[C@H]3O[C@@H](n4cc(C)c(N)nc4=O)C[C@@H]3OP(=O)(O)OC[C@H]3O[C@@H](n4cc(C)c(=O)[nH]c4=O)C[C@@H]3OP(=O)(O)OC[C@H]3O[C@@H](n4cc(C)c(=O)[nH]c4=O)C[C@@H]3OP(=O)(O)OC[C@H]3O[C@@H](n4cc(C)c(=O)[nH]c4=O)C[C@@H]3OP(=O)(O)OC[C@H]3O[C@@H](n4cc(C)c(=O)[nH]c4=O)C[C@@H]3OP(=O)(O)OC[C@H]3O[C@@H](n4cc(C)c(=O)[nH]c4=O)C[C@@H]3O)[C@@H](COP(=O)(O)O[C@H]3C[C@H](n4cc(C)c(=O)[nH]c4=O)O[C@@H]3CO)O2)c(=O)nc1N,21,< 10,14,< 10
Cc1ccc(-n2cc([C@H]3C[C@H](OP(=O)(O)OC[C@H]4O[C@@H](n5cc(C)c(=O)[nH]c5=O)C[C@@H]4OP(=O)(O)OC[C@H]4O[C@@H](n5cc(C)c(N)nc5=O)C[C@@H]4OP(=O)(O)OC[C@H]4O[C@@H](n5cc(C)c(=O)[nH]c5=O)C[C@@H]4OP(=O)(O)OC[C@H]4O[C@@H](n5cc(C)c(=O)[nH]c5=O)C[C@@H]4OP(=O)(O)OC[C@H]4O[C@@H](n5cc(C)c(=O)[nH]c5=O)C[C@@H]4OP(=O)(O)OC[C@H]4O[C@@H](n5cc(C)c(=O)[nH]c5=O)C[C@@H]4OP(=O)(O)OC[C@H]4O[C@@H](n5cc(C)c(=O)[nH]c5=O)C[C@@H]4O)[C@@H](COP(=O)(O)O[C@H]4C[C@H](n5cc(C)c(=O)[nH]c5=O)O[C@@H]4COP(=O)(O)O[C@H]4C[C@H](n5cc(C)c(N)nc5=O)O[C@@H]4COP(=O)(O)O[C@H]4C[C@H](n5cc(C)c(=O)[nH]c5=O)O[C@@H]4COP(=O)(O)O[C@H]4C[C@H](n5cc(C)c(N)nc5=O)O[C@@H]4COP(=O)(O)O[C@H]4C[C@H](n5cc(C)c(=O)[nH]c5=O)O[C@@H]4COP(=O)(O)O[C@H]4C[C@H](n5cc(C)c(N)nc5=O)O[C@@H]4COP(=O)(O)O[C@H]4C[C@H](n5cc(C)c(=O)[nH]c5=O)O[C@@H]4CO)O3)nn2)cc1,21,< 10,13,< 10
Cc1cn([C@H]2C[C@H](OP(=O)(O)OC[C@H]3O[C@@H](n4cc(C)c(=O)[nH]c4=O)C[C@@H]3OP(=O)(O)OC[C@H]3O[C@@H](n4cc(C)c(N)nc4=O)C[C@@H]3OP(=O)(O)OC[C@H]3O[C@@H](n4cc(C)c(=O)[nH]c4=O)C[C@@H]3OP(=O)(O)OC[C@H]3O[C@@H](n4cc(C)c(N)nc4=O)C[C@@H]3OP(=O)(O)OC[C@H]3O[C@@H](n4cc(C)c(=O)[nH]c4=O)C[C@@H]3OP(=O)(O)OC[C@H]3O[C@@H](c4cn(Cc5ccccc5)nn4)C[C@@H]3OP(=O)(O)OC[C@H]3O[C@@H](n4cc(C)c(=O)[nH]c4=O)C[C@@H]3OP(=O)(O)OC[C@H]3O[C@@H](n4cc(C)c(N)nc4=O)C[C@@H]3OP(=O)(O)OC[C@H]3O[C@@H](n4cc(C)c(=O)[nH]c4=O)C[C@@H]3OP(=O)(O)OC[C@H]3O[C@@H](n4cc(C)c(=O)[nH]c4=O)C[C@@H]3OP(=O)(O)OC[C@H]3O[C@@H](n4cc(C)c(=O)[nH]c4=O)C[C@@H]3OP(=O)(O)OC[C@H]3O[C@@H](n4cc(C)c(=O)[nH]c4=O)C[C@@H]3OP(=O)(O)OC[C@H]3O[C@@H](n4cc(C)c(=O)[nH]c4=O)C[C@@H]3O)[C@@H](COP(=O)(O)O[C@H]3C[C@H](n4cc(C)c(=O)[nH]c4=O)O[C@@H]3CO)O2)c(=O)nc1N,19,< 10,12,< 10
Cc1cn([C@H]2C[C@H](OP(=O)(O)OC[C@H]3O[C@@H](n4cc(C)c(=O)[nH]c4=O)C[C@@H]3OP(=O)(O)OC[C@H]3O[C@@H](n4cc(C)c(N)nc4=O)C[C@@H]3OP(=O)(O)OC[C@H]3O[C@@H](n4cc(C)c(=O)[nH]c4=O)C[C@@H]3OP(=O)(O)OC[C@H]3O[C@@H](n4cc(C)c(N)nc4=O)C[C@@H]3OP(=O)(O)OC[C@H]3O[C@@H](n4cc(C)c(=O)[nH]c4=O)C[C@@H]3OP(=O)(O)OC[C@H]3O[C@@H](c4cn(-c5cccc(NC(N)=O)c5)nn4)C[C@@H]3OP(=O)(O)OC[C@H]3O[C@@H](n4cc(C)c(=O)[nH]c4=O)C[C@@H]3OP(=O)(O)OC[C@H]3O[C@@H](n4cc(C)c(N)nc4=O)C[C@@H]3OP(=O)(O)OC[C@H]3O[C@@H](n4cc(C)c(=O)[nH]c4=O)C[C@@H]3OP(=O)(O)OC[C@H]3O[C@@H](n4cc(C)c(=O)[nH]c4=O)C[C@@H]3OP(=O)(O)OC[C@H]3O[C@@H](n4cc(C)c(=O)[nH]c4=O)C[C@@H]3OP(=O)(O)OC[C@H]3O[C@@H](n4cc(C)c(=O)[nH]c4=O)C[C@@H]3OP(=O)(O)OC[C@H]3O[C@@H](n4cc(C)c(=O)[nH]c4=O)C[C@@H]3O)[C@@H](COP(=O)(O)O[C@H]3C[C@H](n4cc(C)c(=O)[nH]c4=O)O[C@@H]3CO)O2)c(=O)nc1N,22,< 10,17,13
Cc1cn([C@H]2C[C@H](OP(=O)(O)OC[C@H]3O[C@@H](n4cc(C)c(=O)[nH]c4=O)C[C@@H]3OP(=O)(O)OC[C@H]3O[C@@H](n4cc(C)c(N)nc4=O)C[C@@H]3OP(=O)(O)OC[C@H]3O[C@@H](n4cc(C)c(=O)[nH]c4=O)C[C@@H]3OP(=O)(O)OC[C@H]3O[C@@H](n4cc(C)c(N)nc4=O)C[C@@H]3OP(=O)(O)OC[C@H]3O[C@@H](n4cc(C)c(=O)[nH]c4=O)C[C@@H]3OP(=O)(O)OC[C@H]3O[C@@H](c4cn(C56CC7CC(CC(C7)C5)C6)nn4)C[C@@H]3OP(=O)(O)OC[C@H]3O[C@@H](n4cc(C)c(=O)[nH]c4=O)C[C@@H]3OP(=O)(O)OC[C@H]3O[C@@H](n4cc(C)c(N)nc4=O)C[C@@H]3OP(=O)(O)OC[C@H]3O[C@@H](n4cc(C)c(=O)[nH]c4=O)C[C@@H]3OP(=O)(O)OC[C@H]3O[C@@H](n4cc(C)c(=O)[nH]c4=O)C[C@@H]3OP(=O)(O)OC[C@H]3O[C@@H](n4cc(C)c(=O)[nH]c4=O)C[C@@H]3OP(=O)(O)OC[C@H]3O[C@@H](n4cc(C)c(=O)[nH]c4=O)C[C@@H]3OP(=O)(O)OC[C@H]3O[C@@H](n4cc(C)c(=O)[nH]c4=O)C[C@@H]3O)[C@@H](COP(=O)(O)O[C@H]3C[C@H](n4cc(C)c(=O)[nH]c4=O)O[C@@H]3CO)O2)c(=O)nc1N,17,< 10,11,< 10
Cc1cn([C@H]2C[C@H](OP(=O)(O)OC[C@H]3O[C@@H](n4cc(C)c(=O)[nH]c4=O)C[C@@H]3OP(=O)(O)OC[C@H]3O[C@@H](n4cc(C)c(N)nc4=O)C[C@@H]3OP(=O)(O)OC[C@H]3O[C@@H](n4cc(C)c(=O)[nH]c4=O)C[C@@H]3OP(=O)(O)OC[C@H]3O[C@@H](n4cc(C)c(N)nc4=O)C[C@@H]3OP(=O)(O)OC[C@H]3O[C@@H](n4cc(C)c(=O)[nH]c4=O)C[C@@H]3OP(=O)(O)OC[C@H]3O[C@@H](c4cn(-c5cccnc5O)nn4)C[C@@H]3OP(=O)(O)OC[C@H]3O[C@@H](n4cc(C)c(=O)[nH]c4=O)C[C@@H]3OP(=O)(O)OC[C@H]3O[C@@H](n4cc(C)c(N)nc4=O)C[C@@H]3OP(=O)(O)OC[C@H]3O[C@@H](n4cc(C)c(=O)[nH]c4=O)C[C@@H]3OP(=O)(O)OC[C@H]3O[C@@H](n4cc(C)c(=O)[nH]c4=O)C[C@@H]3OP(=O)(O)OC[C@H]3O[C@@H](n4cc(C)c(=O)[nH]c4=O)C[C@@H]3OP(=O)(O)OC[C@H]3O[C@@H](n4cc(C)c(=O)[nH]c4=O)C[C@@H]3OP(=O)(O)OC[C@H]3O[C@@H](n4cc(C)c(=O)[nH]c4=O)C[C@@H]3O)[C@@H](COP(=O)(O)O[C@H]3C[C@H](n4cc(C)c(=O)[nH]c4=O)O[C@@H]3CO)O2)c(=O)nc1N,24,15,15,12
Cc1cn([C@H]2C[C@H](OP(=O)(O)OC[C@H]3O[C@@H](n4cc(C)c(=O)[nH]c4=O)C[C@@H]3OP(=O)(O)OC[C@H]3O[C@@H](n4cc(C)c(N)nc4=O)C[C@@H]3OP(=O)(O)OC[C@H]3O[C@@H](n4cc(C)c(=O)[nH]c4=O)C[C@@H]3OP(=O)(O)OC[C@H]3O[C@@H](n4cc(C)c(N)nc4=O)C[C@@H]3OP(=O)(O)OC[C@H]3O[C@@H](n4cc(C)c(=O)[nH]c4=O)C[C@@H]3OP(=O)(O)OC[C@H]3O[C@@H](c4cn(-c5ccc(CO)cc5)nn4)C[C@@H]3OP(=O)(O)OC[C@H]3O[C@@H](n4cc(C)c(=O)[nH]c4=O)C[C@@H]3OP(=O)(O)OC[C@H]3O[C@@H](n4cc(C)c(N)nc4=O)C[C@@H]3OP(=O)(O)OC[C@H]3O[C@@H](n4cc(C)c(=O)[nH]c4=O)C[C@@H]3OP(=O)(O)OC[C@H]3O[C@@H](n4cc(C)c(=O)[nH]c4=O)C[C@@H]3OP(=O)(O)OC[C@H]3O[C@@H](n4cc(C)c(=O)[nH]c4=O)C[C@@H]3OP(=O)(O)OC[C@H]3O[C@@H](n4cc(C)c(=O)[nH]c4=O)C[C@@H]3OP(=O)(O)OC[C@H]3O[C@@H](n4cc(C)c(=O)[nH]c4=O)C[C@@H]3O)[C@@H](COP(=O)(O)O[C@H]3C[C@H](n4cc(C)c(=O)[nH]c4=O)O[C@@H]3CO)O2)c(=O)nc1N,24,< 10,16,< 10
